From PubChem
The list is not random: actives were taken first. Their share in the collection is about 3.4%.
E-selectin induc: induces E-selectin expression in human endothelial cells. P16581. HUVEC E-selectin immunofluorescence imaging; normalized: neutral wells 0, TNF-alpha wells 100. activation, % at 7.58 µM. 260,000 tested, 0.37% active. AID 686992;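 active = mean E-selectin-positive cell signal at least 10% of the positive control, reached in at least 60% of replicates, without over 20% cell loss; inconclusive = no rule given, readout overlaps actives, possibly toxicity-flagged; inactive = the rest, including those meeting only one limit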
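Test system – human umbilical vein endothelial cells (HUVEC), E-selectin induction · Input – 3,000 HUVEC seeded per well · Buffer or medium – EGM-2, gelatin · Compound dosing – single-point compound dose · Detection – immunofluorescence imaging · Measure – percent E-selectin-positive cells · Controls – TNF-alpha high, DMSO low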
rRNA inh HTS: selective bacterial rRNA inhibition in E. coli; AID 720706; 350,000 tested, 1.6% active; GFP signal change (wild-type ribosome), % (test concentration not listed); E. coli WT GFP vs humanized-ribosome RFP mutants, fluorescence, 24 h; hits give low values; DMSO median 0, no signal -100;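 active = significant combined selectivity score with lowered wild-type GFP, culture density cut under 30%, mutant RFP and density less affected; inactive = any of these conditions unmet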
SIRT5 inh: sirtuin-5 (human) deacylase inhibition; 330,000 tested, 1.1% active; Q9NXA8; Purified SirT5, succinyl-peptide AMC, trypsin-coupled fluorescence; inhibition, % at 15 µM; in the data active = inhibition above about 15%; inconclusive = no clear call, values can overlap the other calls
Target sequence (Q9NXA8 whole entry, looked up): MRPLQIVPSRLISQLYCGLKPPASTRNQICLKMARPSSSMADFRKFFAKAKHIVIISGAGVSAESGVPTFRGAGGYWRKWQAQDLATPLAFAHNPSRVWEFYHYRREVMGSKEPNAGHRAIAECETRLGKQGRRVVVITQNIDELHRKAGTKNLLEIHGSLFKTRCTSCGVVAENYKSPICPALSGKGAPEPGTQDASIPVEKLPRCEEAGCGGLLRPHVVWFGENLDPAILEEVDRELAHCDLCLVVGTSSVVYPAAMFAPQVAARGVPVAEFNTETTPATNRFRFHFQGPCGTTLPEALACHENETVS
ERAP1 HTS inh: blocks human ERAP1 aminopeptidase activity | Q9NZ08 | recombinant ERAP1, Leu-AMC fluorescence, 60 min | inhibition, % at 10.7 µM | 340,000 tested, 0.15% active | AID 652197;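 active = mean replicate inhibition of at least 30%, or all replicates individually reaching that 30% level; inactive = mean below 30% and not every replicate reaching it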;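 note: 0% = neutral control wells and 100% = L-leucinethiol positive control wells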
AF4-AF9 inh: inhibitors of human MLL-AF4/AF9 interaction; P42568; AlphaScreen, biotin-AF4 peptide binding to FLAG-AF9; inhibition, % at 10 µM; 350,000 tested, 0.47% active; AID 651704;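 active = every replicate reaching a set inhibition limit, whatever the replicate mean, cut at about 25% in these data; inconclusive = mean inhibition reaches that limit but some replicates miss it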;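 note: 0% = plate neutral control median and 100% = total signal loss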
S100A4 inh HTS: blocks human S100A4 binding to myosin IIA peptide; 360,000 tested, 0.14% active; P26447; inhibition, % at 10.7 µM; S100A4/TAMRA-MyoIIA peptide fluorescence polarization;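 active = mean inhibition of at least 70% across replicates, with every replicate also reaching that level; inconclusive = mean inhibition reaches 70% but some replicates fall short; inactive = mean inhibition below 70%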
Target sequence (P26447 whole entry, looked up): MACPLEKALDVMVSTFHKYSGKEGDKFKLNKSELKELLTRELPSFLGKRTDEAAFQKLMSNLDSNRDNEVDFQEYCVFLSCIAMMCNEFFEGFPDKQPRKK
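Material: S100A4 monomer protein | Medium: HEPES pH 7.2 with CaCl2, KCl, NaCl, DTT, Triton | Reagent: Labelled myosin peptide probe, 5 nM | Doses: One dose per compound | Times: 5 min incubation before reading | Benchmarks: Neutral control DMSO, positive control TFP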
AID977621: wild-type E. coli growth inhibition versus H69 humanized strain – H69 mutant RFP, wild-type GFP, cherry-pick, dose response; activity change, negative = inhibition at 50 µM; fluorescence, 24 h; AID 977621; shares compounds with rRNA inh HTS; 1,900 tested, under 10 active;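 active = Wild-type ribosome reporter drop at least double the humanized mutant ribosome reporter drop, growth loss under a set limit; inconclusive = no clear call, values can overlap the other calls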;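 note: wild-type GFP and H69 mutant RFP strains grown together 50/50 in each well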
AID977628: E. coli growth inhibition, wild-type GFP versus h24 humanized RFP strain, dose response, h24 mutant RFP vs wild-type GFP, cherry-pick | shares compounds with rRNA inh HTS | E. coli WT GFP strain growth, fluorescence, 24 h | activity change, negative = inhibition at 50 µM | 1,900 tested, under 10 active | AID 977628;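 active = compound lowering the normal-ribosome reporter at least twice as much as the humanized-ribosome reporter, growth loss under a set limit; inconclusive = no clear call, values can overlap the other calls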;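 note: wild-type GFP and h24 humanized RFP strains co-cultured 1 to 1 per well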
An asterisk follows results filed as active; ? = inconclusive; . = not tested or not shown.

SMILES	E-selectin induc	rRNA inh HTS	SIRT5 inh	ERAP1 HTS inh	AF4-AF9 inh	S100A4 inh HTS	AID977621	AID977628
CN(C)CCCNC(=O)C[C@@H]1CC[C@@H](NC(=O)c2ccccc2F)[C@@H](CO)O1	-1	4	-1	1	-3	3	.	.
Cc1ccsc1C(=O)C1CCCN(Cc2cc(F)ccc2-n2cccn2)C1 (centres undefined)	-4	-33*	7	-3	-3	3	-13	-14
COc1ccc(NC(=O)Nc2cccc3c2O[C@H](CN(C)S(=O)(=O)c2ccc(Cl)cc2)[C@@H](C)CN([C@H](C)CO)C3=O)cc1	0	-5	-3	-2	-1	15	.	?
O=C(C[C@H]1C[C@H]2c3cc(NC(=O)Nc4ccccc4)ccc3O[C@H]2[C@@H](CO)O1)NCc1ccccn1	0	2	-6	1	0	-21	.	.
C[C@@H]1CN([C@@H](C)CO)C(=O)c2cc(NC(=O)Nc3ccc(C(F)(F)F)cc3)ccc2O[C@@H]1CN(C)S(=O)(=O)c1ccc(Cl)cc1	1	2	5	1	-1	-6	.	.
COc1ccc(C(=O)N2C[C@H]3[C@@H](c4ccccc42)[C@@H](CO)N3Cc2ccc(Cl)cc2)cc1	0	-51*	9	1	-1	15	.	?
CC(C)Oc1ccc(C(=O)Nc2cccc3cccnc23)cc1	1	-22*	-6	2	-2	-13	-14	-1.1
CC1=CC(C)(C)N(C(=O)CSc2nnc(C)s2)c2ccc(C)cc21	.	-17*	3	1	2	-1	5.1	?
Cc1ccc2oc(=O)n(CCCOc3ccccc3C)c2c1	0	-19*	-5	2	-3	-4	-8.4	?
CCn1nc(C)cc1C(=O)N1CCCC(C(=O)c2ccc3ccccc3c2)C1 (centres undefined)	.	-20*	1	1	2	-4	-4.3	.
COc1cccc(OCCNC(=O)c2ccccc2Sc2ccccc2C#N)c1	.	-20	0	0	-4	-1	.	.
Cc1noc(C)c1S(=O)(=O)Nc1ccc2c(c1)C(=O)N([C@H](C)CO)C[C@H](C)[C@H](CN(C)CC1CCCCC1)OCCCC[C@H](C)O2	0	4	6	-2	4	25	.	.
Cc1ccccc1CN(C)C[C@H]1OCc2cnnn2CCCC(=O)N([C@H](C)CO)C[C@@H]1C	.	-1	-3	-3	-4	2	.	.
CC(C)C[C@@H](CSc1ccccc1)N1CCN(CC(C)C)CCC1=O	0	-23*	.	-1	-7	-9	?	.
Cc1ccc(NC(=O)COC(=O)c2ccc(OC(F)F)cc2)cc1S(=O)(=O)N1CCCCC1	.	-7	-4	-6	-22	-9	.	.
COCCCNC(=O)c1cc2c(-c3ccc(Cl)cc3)nn(C)c2s1	.	-16	.	.	-3	-3	.	.
C[C@@H]1CN([C@H](C)CO)C(=O)c2cc(NC(=O)Nc3ccccc3)ccc2O[C@@H](C)CCCCO[C@H]1CN(C)C(=O)Nc1ccc(C(F)(F)F)cc1	0	5	-2	-2	-3	19	.	.
COCCN1C=C(C(=O)OC)C(c2ccc(OC)c(OC)c2)C(C(=O)OC)=C1	.	7	-6	-6	2	-4	.	.
C(=N\N1CCN(Cc2ccccc2)CC1)/c1ccccc1	2	-1	-3	.	-66	-5	.	.
C[C@H](CO)N1C[C@H](C)[C@@H](CN(C)C)OCCCC[C@H](C)Oc2ccc(NC(=O)Nc3cccc4ccccc34)cc2C1=O	0	1	0	-1	3	-2	4	?
C[C@@H]1CN([C@H](C)CO)C(=O)c2cc(-c3ccccc3)cnc2O[C@H]1CN(C)C(=O)C1CCOCC1	0	1	-7	1	0	23	.	.
CCOC(=O)c1csc(NC(=O)CC2CCCC2)n1	1	-20*	.	0	1	4	-20	.
CCc1cc2ccc(OC)cc2nc1SCC(=O)NNC(=O)c1ccco1	.	-36	1	-3	-2	-6	.	.
COc1ccc(C)cc1NC(=O)CNC(c1ccccc1)c1ccccc1	.	-10	-3	2	-7	0	.	.
CC(C)NC(=O)N(C)C[C@H]1OCCCC[C@@H](C)Oc2ccc(NC(=O)Nc3cccc4ccccc34)cc2C(=O)N([C@@H](C)CO)C[C@H]1C	.	-31*	-2	-3	-8	-12	.	?
SMILES	E-selectin induc	rRNA inh HTS	SIRT5 inh	ERAP1 HTS inh	AF4-AF9 inh	S100A4 inh HTS	AID977621	AID977628
CCOc1ccc(N2CC(C(=O)NCc3ccccc3)CC2=O)cc1 (centres undefined)	.	12	-7	-4	2	-17	.	.
COCc1nnc(NC(=O)c2ccc(S(=O)(=O)N3CCCC3)cc2)o1	-1	-23*	-1	0	0	-3	-16	.
COc1ccccc1Oc1cn[nH]c1-c1ccc(OCC(=O)NN)cc1O	0	4	-2	1	1	-2	.	.
O=C(Nc1ccn(Cc2ccc(Cl)cc2)n1)c1ccccc1	0	-24*	-2	2	2	5	-1.2	-9.7
COc1ccc(CN(C)C[C@H]2OCCCC[C@@H](C)Oc3ccc(NS(C)(=O)=O)cc3C(=O)N([C@H](C)CO)C[C@H]2C)cc1	0	2	-3	0	-1	1	.	.
CCc1nnc(NC(=O)CSc2ncc(-c3ccccc3)[nH]2)s1	.	-20*	2	1	-36	1	7.7	-0.48
O=C(CC(c1ccccc1)c1cc(Br)ccc1O)N1CCCC1 (centres undefined)	-1	-20*	0	.	0	-4	.	?
CC1(C)CC2CC(C)(CN2c2ncnc3ccccc23)C1 (centres undefined)	.	-27*	-3	2	0	1	-0.47	?
Cn1c(=O)n(C)c2cc([N+](=O)[O-])c(N3CCN(C(=O)c4cccc(F)c4)CC3)cc21	.	-18*	-2	-3	-2	-2	-12	?
C[C@H]1CCCCO[C@@H](CN(C)C)[C@@H](C)CN([C@@H](C)CO)C(=O)c2cc(NC(=O)Nc3cccc4ccccc34)ccc2O1	0	2	0	0	2	1	0.71	?
C[C@@H](NC(=O)C[C@@H]1CC[C@@H]2[C@H](COC[C@H](O)CN2Cc2cc(F)ccc2F)O1)c1ccccc1	0	-12	7	1	-1	-6	.	.
O=C1C=C(N2CCOCC2)c2ccccc2C1=O	0	52	3	0	3	-8	.	.
O=S(=O)(Cc1ccccc1)N1CCCCN2[C@@H](CO)[C@@H](c3ccc(-c4cccnc4)cc3)[C@@H]2C1	0	-28*	-19	-2	-2	4	-0.82	?
